In ChEMBL document CHEMBL4715713, “Novel anticancer oridonin derivatives possessing a diazen-1-ium-1,2-diolate nitric oxide donor moiety: Design, synthesis, biological evaluation and nitric oxide release studies” (Bioorg Med Chem Lett, 2016):
pIC50: −log10 of the molar value. Counter-ions that a name gives are not always drawn.

What was measured:
[1] = test system: Bel-7402; assay: Antiproliferative activity against human Bel-7402 cells assessed as reduction in cell viability incubated for 72 hrs by MTT assay; type: functional, cell-based; conditions: Bel-7402, 72 h
Method in brief: (§1)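 Cells were exposed to a range of test concentrations for 72 h and viability was read by MTT. IC50 values were taken from the concentration-response data, and means ± SD are from n = 3.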

[2] = test system: Bel-7402; assay: Antiproliferative activity against human Bel-7402 cells assessed as reduction in cell viability at 1 uM incubated for 72 hrs by MTT assay relative to control; type: functional
[3] = test system: Bel-7402; assay: Antiproliferative activity against human Bel-7402 cells assessed as reduction in cell viability at 10 uM incubated for 72 hrs by MTT assay relative to control; type: functional
[4] = test system: Bel-7402; assay: Antiproliferative activity against human Bel-7402 cells assessed as reduction in cell viability incubated for 72 hrs in presence of O2-Chloromethyl-1-( morpholin -1-yl)diazen-1-ium-1,2-diolate by MTT assay; type: functional, cell-based; conditions: Bel-7402, 72 h
[5] = Prodrug release in human Bel-7402 cells assessed as NO release by measuring increase in nitrite/nitrate production at 50 uM measured upto 24 hrs by Griess reagent based assay; type: ADME, cell-based; conditions: bel-7402, 24 h
Method in brief: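 Bel-7402 cells were seeded at 15,000/mL and treated in triplicate with each compound at 50 µM for varying times. Nitrate/nitrite in the cell lysates was determined by the Griess assay. Values are the mean of three independent experiments.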

[6] = test system: Bel-7402; assay: Induction of cell cycle arrest in human Bel-7402 cells assessed as accumulation in S phase at 1.25 uM incubated for 36 hrs by PI staining based flow cytometry analysis (reference value: 19.68 %); type: functional
[7] = test system: Bel-7402; assay: Induction of cell cycle arrest in human Bel-7402 cells assessed as increase in accumulation in S phase incubated for 36 hrs by PI staining based flow cytometry analysis; type: functional; conditions: dose 0.625-2.5 µM
[8] = test system: Bel-7402; assay: Induction of cell cycle arrest in human Bel-7402 cells assessed as accumulation in S phase at 0.625 uM incubated for 36 hrs by PI staining based flow cytometry analysis (reference value: 19.68 %); type: functional
[9] = test system: K562; assay: Antiproliferative activity against human K562 cells assessed as reduction in cell viability incubated for 72 hrs by MTT assay; type: functional, cell-based; conditions: K562, 72 h; method in brief: as §1
[10] = test system: Bel-7402; assay: Induction of cell cycle arrest in human Bel-7402 cells assessed as accumulation in G1 phase at 1.25 uM incubated for 36 hrs by PI staining based flow cytometry analysis (reference value: 74.01 %); type: functional
[11] = test system: Bel-7402; assay: Induction of cell cycle arrest in human Bel-7402 cells assessed as accumulation in G2 phase at 2.5 uM incubated for 36 hrs by PI staining based flow cytometry analysis (reference value: 6.31 %); type: functional
[12] = test system: Bel-7402; assay: Induction of cell cycle arrest in human Bel-7402 cells assessed as accumulation in G1 phase at 0.625 uM incubated for 36 hrs by PI staining based flow cytometry analysis (reference value: 74.01 %); type: functional
[13] = test system: Bel-7402; assay: Induction of cell cycle arrest in human Bel-7402 cells assessed as accumulation in G1 phase at 2.5 uM incubated for 36 hrs by PI staining based flow cytometry analysis (reference value: 74.01 %); type: functional
[14] = test system: Bel-7402; assay: Induction of apoptosis in human Bel-7402 cells assessed as apoptotic cells at 2.5 uM incubated for 36 hrs by Annexin V-FITC and PI staining based flow cytometry analysis (reference value: 6.20%); type: functional
[15] = test system: Bel-7402; assay: Induction of cell cycle arrest in human Bel-7402 cells assessed as accumulation in G2 phase at 1.25 uM incubated for 36 hrs by PI staining based flow cytometry analysis (reference value: 6.31 %); type: functional
[16] = test system: Bel-7402; assay: Induction of cell cycle arrest in human Bel-7402 cells assessed as accumulation in S phase at 2.5 uM incubated for 36 hrs by PI staining based flow cytometry analysis (reference value: 19.68 %); type: functional
[17] = test system: HeLa; assay: Antiproliferative activity against human HeLa cells assessed as reduction in cell viability incubated for 72 hrs by MTT assay; type: functional, cell-based; method in brief: as §1
[18] = test system: Bel-7402; assay: Induction of cell cycle arrest in human Bel-7402 cells assessed as accumulation in G2 phase at 0.625 uM incubated for 36 hrs by PI staining based flow cytometry analysis (reference value: 6.31 %); type: functional
[19] = test system: HepG2; assay: Antiproliferative activity against human HepG2 cells assessed as reduction in cell viability incubated for 72 hrs by MTT assay; type: functional, cell-based; conditions: HepG2, 72 h; method in brief: as §1
[20] = test system: A549; assay: Antiproliferative activity against human A549 cells assessed as reduction in cell viability incubated for 72 hrs by MTT assay; type: functional, cell-based; conditions: A549, 72 h; method in brief: as §1

| pIC50 [1] | Drug metabolism [5] | Structure (SMILES) | inhibition at 1 µM [2] [%] | inhibition at 10 µM [3] [%] | also measured |
| --- | --- | --- | --- | --- | --- |
| 4.96 |  | C=C1C(=O)[C@]23[C@H](OC(=O)CCCC(=O)OCO/N=[N+](\[O-])N4CCCC4)[C@H]1CC[C@H]2[C@@]12CO[C@@]3(O)[C@@H](O)[C@@H]1C(C)(C)CC[C@@H]2O | 26.1 | 93.4 |  |
| 5.60 |  | C=C1C(=O)[C@]23[C@H](OC(=O)CCCC(=O)OCO/N=[N+](\[O-])N4CCOCC4)[C@H]1CC[C@H]2[C@@]12CO[C@@]3(O)[C@@H](O)[C@@H]1C(C)(C)CC[C@@H]2O | 83.8 | 92.7 |  |
| 5.56 | Metabolite_Detected | C=C1C(=O)[C@]23[C@H](OC(=O)CCC(=O)OCO/N=[N+](\[O-])N4CCOCC4)[C@H]1CC[C@H]2[C@@]12CO[C@@]3(O)[C@@H](O)[C@@H]1C(C)(C)CC[C@@H]2O | 88.5 | 93.3 |  |
| 4.88 | Metabolite_Detected | C=C1C(=O)[C@]23[C@H](OC(=O)CCC(=O)OCO/N=[N+](\[O-])N4CCCC4)[C@H]1CC[C@H]2[C@@]12CO[C@@]3(O)[C@@H](O)[C@@H]1C(C)(C)CC[C@@H]2O | 15.9 | 93.2 |  |

More lines, now with the values behind:

| Structure (SMILES) | pIC50 [1] | Drug metabolism [5] | inhibition at 1 µM [2] [%] | inhibition at 10 µM [3] [%] | also measured |
| --- | --- | --- | --- | --- | --- |
| C=C1C(=O)[C@]23[C@H](O)[C@H]1CC[C@H]2[C@@]12CO[C@]3(O)[C@@H](O)[C@@H]1C(C)(C)CC[C@@H]2O [ORIDONIN] | 5.15 |  | 29.9 | 93.6 |  |
| C=C1C(=O)[C@]23[C@H](OC(=O)CCC(=O)OCO/N=[N+](\[O-])N4CCOCC4)[C@H]1CC[C@H]2[C@@]12CO[C@@]3(O)[C@@H](O)[C@@H]1C(C)(C)CCC2=O | 5.49 |  | 71.3 | 93.1 |  |
| C=C1C(=O)[C@]23[C@H](OC(=O)CCC(=O)O)[C@H]1CC[C@H]2[C@@]12CO[C@@]3(O)[C@@H](O)[C@@H]1C(C)(C)CCC2=O | 5.04 |  |  |  | pIC50 [4]: 5.28 |
| [O-]/[N+](=N\OCCl)N1CCOCC1 | 4.61 |  |  |  |  |
| C=C1C(=O)[C@]23[C@H](OC(=O)CCCC(=O)OCO/N=[N+](\[O-])N4CCCC4)[C@H]1CC[C@H]2[C@@]12CO[C@@]3(O)[C@@H](O)[C@@H]1C(C)(C)CCC2=O | 4.77 | Metabolite_Detected | 13.5 | 93.9 |  |
| C=C1C(=O)[C@]23[C@H](OC(=O)CCCC(=O)OCO/N=[N+](\[O-])N4CCOCC4)[C@H]1CC[C@H]2[C@@]12CO[C@@]3(O)[C@@H](O)[C@@H]1C(C)(C)CCC2=O | 5.74 | Metabolite_Detected | 87.8 | 93.9 | Activity [6]: 29.99%; Activity [7]: Dose-dependent effect; Activity [8]: 26.42%; pIC50 [9]: 5.07; Activity [10]: 66.35%; Activity [11]: 4.8%; Activity [12]: 68.47%; Activity [13]: 58.98%; Activity [14]: 51.91%; Activity [15]: 3.66%; Activity [16]: 36.22%; pIC50 [17]: 5.61; Activity [18]: 5.1%; pIC50 [19]: 5.59; pIC50 [20]: 5.95 |
| C=C1C(=O)[C@]23[C@H](OC(=O)CCC(=O)OCO/N=[N+](\[O-])N4CCOCC4)[C@H]1CC[C@H]2[C@@]12CO[C@@]3(O)[C@@H](O)[C@@H]1C(C)(C)CC[C@@H]2OC(C)=O | 5.52 |  | 85.8 | 94.5 |  |
| C=C1C(=O)[C@]23[C@H](OC(=O)CCC(=O)OCO/N=[N+](\[O-])N4CCCC4)[C@H]1CC[C@H]2[C@@]12CO[C@@]3(O)[C@@H](O)[C@@H]1C(C)(C)CCC2=O | 4.84 |  | 24.2 | 93.6 |  |
| COc1cccc2c1C(=O)c1c(O)c3c(c(O)c1C2=O)C[C@@](O)(C(=O)CO)C[C@@H]3O[C@H]1C[C@H](N)[C@H](O)[C@H](C)O1 [DOXORUBICIN HYDROCHLORIDE] | 6.08 |  |  |  |  |
